Experimental data taken from ChEMBL document CHEMBL5584277, “Identification of 5-Thiocyanatothiazol-2-amines Disrupting WDR5-MYC Protein-Protein Interactions” (ACS Med Chem Lett, 2024).
One block for each molecule: values may come before it.

What was measured:
[1] = biological target: WDR5-MYC (Homo sapiens, UniProt P61964); assay: Disruption of WDR5/5-FAM-labelled MYC (261 to 267 residues)(unknown origin) interaction incubated for 120 mins by FP assay; format: protein assay
Method in brief: (§1)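 FP competition with reporter probe from MYC MbIIIb residues E261–V267 bound to WDR5, compound concentration varied, DMSO as negative control. Ki obtained by fitting FP signal change to a hyperbolic function. Unlabelled MYC peptide run as assay quality control.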

[2] = biological target: T1, WDR5-MYC (Homo sapiens) (UniProt P61964+P01106); assay: Disruption of WDR5/5-FAM-labelled MYC (261 to 267 residues)(unknown origin) interaction at 50 uM incubated for 120 mins by FP assay relative to control; format: protein assay
Method in brief: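 Single-point FP screen at 50 μM compound, signal read against DMSO control. Inhibition rate given as mean of n = 2.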

[3] = tested on: NCI-H1299; assay: Antiproliferative activity against human NCI-H1299 cells incubated for 72 hrs by SRB assay; format: functional, cell-based; conditions: NCI-H1299, 72 h
[4] = biological target: T1, WDR5-MYC (Homo sapiens); assay: Disruption of His-tagged recombinant WDR5 (unknown origin)/HEK293T cell lysate-derived C-MYC (unknown origin) protein-protein interaction assessed as dissociation of protein complex incubated for 120 mins by Co-IP assay
[5] = biological target: WD repeat-containing protein 5 (Homo sapiens) (UniProt P61964); assay: Binding affinity to WDR5 (unknown origin) assessed as decrease in melting temperature by DSF assay relative to control
Method in brief: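 DSF with WDR5 protein, with DMSO as the reference group. The inflection-point temperature (Ti) of WDR5 was monitored after compound treatment, and the change is reported as ΔTi relative to DMSO.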

[6] = tested on: Raji; assay: Antiproliferative activity against human Raji cells incubated for 72 hrs by SRB assay; format: functional, cell-based
[7] = tested on: Ramos; assay: Antiproliferative activity against human Ramos cells incubated for 72 hrs by SRB assay; format: functional, cell-based
[8] = tested on: HL-60; assay: Antiproliferative activity against human HL-60 cells incubated for 72 hrs by SRB assay; format: functional, cell-based; conditions: HL-60, 72 h
[9] = tested on: SUD4; assay: Antiproliferative activity against human SU-DHL-4 cells incubated for 72 hrs by SRB assay; format: functional, cell-based; conditions: SU-DHL-4, 72 h
[10] = biological target: T1, WDR5-MYC (Homo sapiens); assay: Disruption of WDR5/5-FAM-labelled MYC (261 to 267 residues)(unknown origin) interaction incubated for 0.5 hrs by FP assay relative to control; format: protein assay
Method in brief: (§2)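 Time-course FP competition between WDR5 and MYC-derived probe (E261–V267). Compound titrated and read after incubation times from 30 to 360 min. Maximal inhibition (%) and potency taken at each time point from the inhibition curves.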

[11] = biological target: T1, WDR5-MYC (Homo sapiens); assay: Disruption of WDR5/5-FAM-labelled MYC (261 to 267 residues)(unknown origin) interaction assessed as fold increase in activity incubated for 0.5 to 6 hrs by FP assay relative to control; format: protein assay; conditions: time 0.5-6 hrs
Method in brief: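 Fluorescence polarization with WDR5 and a reporter peptide probe from MYC MbIIIb residues E261–V267. Compounds and WDR5 were incubated for 30 to 360 min before reading. FP signal was recorded over varying compound concentrations and fitted to a hyperbolic function to give Ki. DMSO served as negative control, and free MYC peptide was the quality control.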

[12] = biological target: T1, WDR5-MYC (Homo sapiens); assay: Disruption of WDR5/5-FAM-labelled MYC (261 to 267 residues)(unknown origin) interaction by FP assay; format: protein assay; conditions: time 0.5-6 hrs; method in brief: as §1
[13] = biological target: T1, WDR5-MYC (Homo sapiens); assay: Disruption of WDR5/5-FAM-labelled MYC (261 to 267 residues)(unknown origin) interaction incubated for 6 hrs by FP assay relative to control; format: protein assay; method in brief: as §2
[14] = biological target: WD repeat-containing protein 5 (Homo sapiens) (UniProt P61964); assay: Binding affinity to WDR5 (unknown origin) assessed as increase in melting temperature by DSF assay relative to control
Method in brief: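 Differential scanning fluorimetry on WDR5 protein, compounds against DMSO. Inflection-point temperature (Ti) monitored, shift given as ΔTi relative to DMSO group.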

SMILES: Cc1ccc(-c2nc(N)sc2SC#N)cc1
Ki [1]: 3000 nM

SMILES: C[S+]([O-])c1sc(N)nc1-c1ccc(Cl)cc1 (stereo unspecified)
inhibition [2]: 0.4%

SMILES: N#CSc1sc(NC(=O)c2ccc(Cl)cc2)nc1-c1ccc(Cl)cc1
Ki [1]: > 50000 nM

SMILES: CNC(=O)c1ccc(-c2nc(N)sc2SC#N)cc1
Ki [1]: 1000 nM
IC50 [3]: 7400 nM
Activity [4]: Dose-Dependent Effect
ΔTm [5]: -5.8 °C
IC50 [6]: 1520 nM
IC50 [7]: 1510 nM
IC50 [8]: 5320 nM
IC50 [9]: 2200 nM

SMILES: CCOc1ccc(-c2nc(N)sc2SC#N)cc1Br
Ki [1]: 6300 nM

SMILES: N#CSc1sc(N)nc1-c1ccc(Cl)cc1
Activity [10]: 33.2%
Ki [1]: 1300 nM
ΔTm [5]: -2.7 °C
fold change (FC) [11]: 1.5
Activity [12]: Dose-Dependent Effect
Activity [13]: 51.2%

SMILES: N#CSc1sc(N)nc1-c1ccccc1Br
Ki [1]: 3000 nM

SMILES: N#CSc1sc(N)nc1-c1ccc(O)cc1
Ki [1]: 2400 nM
IC50 [3]: 3700 nM
Activity [4]: Dose-Dependent Effect
ΔTm [5]: -2.7 °C
IC50 [6]: 710 nM
IC50 [7]: 1060 nM
IC50 [8]: 3030 nM
IC50 [9]: 1430 nM

SMILES: N#CSc1sc(N)nc1-c1ccc(C(F)(F)F)cc1
Ki [1]: 1500 nM

SMILES: COc1ccc(Br)cc1S(=O)(=O)Nc1cc(Cl)ccc1O
ΔTm [14]: 1.4 °C
Ki [1]: 16300 nM

SMILES: N#CSc1sc(N)nc1-c1cccc([N+](=O)[O-])c1
Ki [1]: 4100 nM

SMILES: N#Cc1sc(N)nc1-c1ccc(Cl)cc1
inhibition [2]: 1.1%

SMILES: Nc1nc(-c2ccc(Cl)cc2)cs1
inhibition [2]: 0.9%

SMILES: N#CSc1sc(N)nc1-c1ccc(Br)cc1
Ki [1]: 900 nM

Second part, the molecule after the results:

Ki [1]: 3200 nM
SMILES: N#CSc1sc(N)nc1-c1ccc(F)cc1

Ki [1]: 54500 nM
SMILES: Cc1ccc(S(=O)(=O)Nc2nc(-c3ccc(Cl)cc3)c(SC#N)s2)cc1

Ki [1]: 1700 nM
SMILES: COC(=O)c1ccc(-c2nc(N)sc2SC#N)cc1

Ki [1]: 2900 nM
SMILES: COc1ccc(-c2nc(N)sc2SC#N)cc1

Ki [1]: 2600 nM
SMILES: N#CSc1sc(N)nc1-c1cccc(Br)c1

Ki [1]: 2600 nM
SMILES: N#CSc1sc(N)nc1-c1ccccc1Cl

Ki [1]: > 50000 nM
SMILES: N#CSc1sc(Nc2ccccn2)nc1-c1ccc(Cl)cc1

inhibition [2]: -10%
SMILES: CS(=O)(=O)c1sc(N)nc1-c1ccc(Cl)cc1

Ki [1]: 1600 nM
SMILES: CC(C)C(=O)Nc1nc(-c2ccc(Cl)cc2)c(SC#N)s1

Ki [1]: 1200 nM
SMILES: CNc1nc(-c2ccc(Cl)cc2)c(SC#N)s1

inhibition [2]: -5%
SMILES: Nc1nc(-c2ccc(Cl)cc2)c(Br)s1

Ki [1]: 6100 nM
SMILES: N#CSc1cnc(N)s1
